ATG4B inhibitor: blocks human ATG4B protease cleavage of LC3 substrate; Q9Y4P1; inhibition, % at 8.33 µM; AID 504462; 0.51% of 340,000 active; ATG4B cleavage of LC3-PLA2, NBD-HPC fluorescence, 1 h; in the data active means inhibition above about 40%
Target sequence (Q9Y4P1 whole entry, looked up): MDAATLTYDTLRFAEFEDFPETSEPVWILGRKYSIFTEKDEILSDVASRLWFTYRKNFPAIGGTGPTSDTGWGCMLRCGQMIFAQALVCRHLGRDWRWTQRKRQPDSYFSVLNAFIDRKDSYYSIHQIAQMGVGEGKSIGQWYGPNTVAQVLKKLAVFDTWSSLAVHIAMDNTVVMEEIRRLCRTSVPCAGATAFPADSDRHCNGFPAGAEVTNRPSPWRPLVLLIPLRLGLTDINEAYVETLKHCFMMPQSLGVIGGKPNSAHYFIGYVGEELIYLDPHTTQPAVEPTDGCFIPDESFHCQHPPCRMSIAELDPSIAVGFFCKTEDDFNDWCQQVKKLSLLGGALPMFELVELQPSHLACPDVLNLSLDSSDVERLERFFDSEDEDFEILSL
SR-BI DiI inh: mouse SR-BI HDL lipid transfer inhibition | Q61009 | ldlA[mSR-BI] CHO cells, DiI-HDL uptake fluorescence, 3 h | inhibition, % at 12.5 µM | 0.96% of 320,000 active;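 active means mean replicate inhibition of at least 70% and a set share of replicates each scoring 70 or more; inconclusive means meets just one of the two criteria; inactive means fails both criteria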;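 further: 0% = median of neutral control wells and 100% = median of positive control wells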
CAL PDZ FP-1: human CAL PDZ-peptide interaction inhibition; Q9HD26; purified CAL PDZ, TMR-peptide fluorescence polarization, 1 h; inhibition, % at 20 µM; 0.02% of 330,000 active;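 active means highest replicate inhibition of at least 40%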;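 further: plate controls were DMSO neutral control wells for no effect and unlabeled competitor peptide control wells for full effect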
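Assay system – tagged CAL PDZ protein CerCALP, purified · Timing – 1 h at RT · Compound – single point, 20 µM · Measured by – fluorescence polarization from S- and P-plane intensities, G-factor corrected · Evaluation – inhibition from polarization loss · Probe or stimulus – TMR reporter peptide T*-PRC34 · Buffer or medium – pH 7.4 phosphate-saline buffer, reducing agent, detergent, IgG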
CAL PDZ FP-2: inhibitors of human CAL PDZ peptide binding; Q9HD26; purified CAL PDZ, TMR-peptide fluorescence polarization, 1 h; inhibition, % at 24.9 µM; 0.92% of 300,000 active; AID 602252;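 active means mean inhibition of at least 30% with at least half of replicates also reaching 30%; inconclusive means no clear call, values can overlap the other calls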;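 further: 0% = DMSO neutral control and 100% = excess unlabeled competitor peptide PRC23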
SR-BI DiI-HDL act: activators of SR-BI mediated HDL lipid uptake. CHO ldlA[mSR-BI] cells, DiI-HDL uptake fluorescence, 3 h; 100 = double the neutral-control signal. activation, % at 12.5 µM. 0.096% of 320,000 active. AID 504775;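 active means mean replicate activation of at least 60% and every replicate at or above 60%; inconclusive means mean or all-replicate condition met, but not both; inactive means mean below 60% and not all replicates reaching 60%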;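 further: 0% = median plate neutral-control signal and 100% = twice that signal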
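material = CHO ldlA[mSR-BI] cells | medium = Ham's F12 with 0.5% BSA, HEPES 25 mM, pH 7.4 | reagent = fluorescent DiI-HDL, 10 µg/mL final | compound dosing = single-point compound dose | incubation = 3 h, 37 °C | measured by = bottom-read fluorescence, 550/595 nm | measure = HDL uptake via cellular fluorescence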
The depositor's hits bear a star; ? = inconclusive; . = not tested or not shown; + = active, no number. The list is not random: actives were taken first. Their share in the collection is about 2.3%.

SMILES | ATG4B inhibitor | SR-BI DiI inh | CAL PDZ FP-1 | CAL PDZ FP-2 | SR-BI DiI-HDL act
Cc1cc(C)n(-c2ccc(NC(=O)C3CCCCN3C(=O)c3ccoc3)cc2)n1 (configuration not stated) | 10.2 | 12.6 | -2.0 | -3.3 | -12.6
CN(C)/C=C/C(=O)c1ccc2noc(-c3ccc(F)cc3)c2c1 | 0.8 | 86.5* | -14.6 | -11.5 | -86.5
CN1CCN(c2ccc(S(=O)(=O)N3CCOCC3)cc2NC(=O)C2CCCCC2)CC1 | 1.8 | -9.7 | 0.4 | 10.7 | 9.7
O=C(COc1ccccc1Cl)NCCCNC(=O)c1cccnc1 | 16.9 | . | -1.3 | . | .
C/C(CCC1CC(C)(C)OC1=O)=N\NC(N)=S (configuration not stated) | 10.7 | 72.0* | -0.1 | -1.6 | -72.0
CC(Nc1nc(-c2ccc(F)cc2)cs1)c1nc2cc(Cl)c(N3CCCCC3)cc2n1CCOCCO (configuration not stated) | -7.2 | 46.7 | 0.9 | -2.9 | -46.7
O=C(COc1ccc(Cl)c2cccnc12)N1CCOCC1 | -1.2 | -9.8 | 0.0 | 115.4* | 9.8
COc1ccc(C2CC(c3ccccc3OC(C)=O)=NN2C(=O)/C=C/c2ccccc2)cc1 (configuration not stated) | 7.2 | 30.8 | -0.6 | 51.7* | -30.8
Cn1cc(S(=O)(=O)N2CCCC2)cc1C(=O)N1CCN(c2ccccc2)CC1 | -9.1 | -23.0 | -1.0 | . | 23.0
COc1ccc(NC(=O)CCN2CCN(S(=O)(=O)c3ccc(F)cc3)CC2)cc1 | 5.4 | -9.0 | -1.0 | . | 9.0
Fc1ccc2nc(C(F)(F)F)cc(N3CCOCC3)c2c1 | 0.0 | -9.6 | -0.5 | -2.4 | 9.6
O=C(Nc1cccc(F)c1)N1CCN(C/C=C/c2ccccc2)CC1 | -22.6 | -20.2 | -1.1 | 38.9* | 20.2
CC(=O)Oc1ccccc1C1=NN(C(=O)/C=C/c2ccccc2)C(c2ccccc2)C1 (configuration not stated) | 6.0 | 32.4 | -1.5 | -2.2 | -32.4
COc1ccc(-c2cc(C(F)(F)F)n3nc(C(=O)Nc4c(C)n(C)n(-c5ccccc5)c4=O)cc3n2)cc1 | -10.3 | 79.5* | . | 3.6 | -79.6
O=C(CNC(=O)c1ccccc1)OCCCOC(=O)CNC(=O)c1ccccc1 | -4.1 | -8.8 | -4.4 | 0.4 | 8.8
CCN1/C(=C/c2ccc3cc(C)cc(C)c3[n+]2CC)Sc2cc(C)ccc21 | 4.9 | 67.7 | 7.3 | 4.6 | -67.7
Cc1ccc(NC(=O)C(=O)NCc2ccncc2)cc1 | 0.6 | -2.2 | -0.7 | . | 2.2
COc1ccc(OC)c(NC(=O)NC2CCCc3ccccc32)c1 (configuration not stated) | 18.3 | 58.9 | 0.0 | -2.8 | -58.9
O=C(N/N=C/c1ccc([N+](=O)[O-])o1)c1cc(-c2cccc(Br)c2)nc2ccccc12 | 22.3 | 105.3* | -2.8 | 0.1 | -105.3
NC(=O)N=Nc1c2[nH]c3ccccc3nc-2c2ccccc12 | -29.2 | -2.9 | -1.7 | . | 2.9
O=c1ccc2cc3c([nH]c4ccc(Br)cc43)oc-2c1O | . | 87.8* | 48.2* | 4.5 | -87.8
O=C(/C=C/NNC(=O)c1ccc(Cl)cc1)c1ccccc1 | 0.6 | 111.5* | -0.7 | -2.6 | -111.5
O=C(Nc1ccc(N2CCCC2)cc1)c1cc2ccccc2o1 | 0.2 | 71.6* | 0.6 | . | -71.6
O=C(C1=NN[C@@H]2C(=O)N(c3ccccc3C(F)(F)F)C(=O)[C@H]12)c1cnccn1 | -2.3 | -4.3 | -1.2 | 122.6* | 4.3
CS(=O)(=O)c1ncc(Cl)c(C(=O)Nc2ccc3ccccc3c2)n1 | -6.4 | 92.9* | -1.9 | -3.8 | -92.9
SMILES | ATG4B inhibitor | SR-BI DiI inh | CAL PDZ FP-1 | CAL PDZ FP-2 | SR-BI DiI-HDL act
CC1=C(C(=O)Nc2ccccc2)C(c2cccnc2)n2ncnc2N1 (configuration not stated) | 9.1 | -20.3 | -1.4 | -2.4 | 20.3
COc1cc(C(=O)N2CCCc3ccccc32)cc(OC)c1OC | -10.0 | 30.0 | 0.2 | -0.3 | -30.0
N#CCCN=C(NS(=O)(=O)c1ccccc1)c1ccccc1 | -2.7 | . | -0.5 | -2.7 | .
CCOC(=O)c1c(NC(=S)Nc2ccccc2)sc2c1CC(C)(C)SC2 | 8.5 | 95.3* | -2.0 | -2.3 | -95.3
CCCOc1ccc(Br)cc1/C=N/NC(=O)c1cc(OC)c(OC)c(OC)c1 | 0.3 | 75.8* | -3.2 | -5.5 | -75.8
Fc1ccccc1NC(=S)NCCc1ccc(Cl)cc1 | 7.0 | 13.7 | -2.1 | -7.1 | -13.7
CCCC(C)C(=O)Nc1nc(C)c(-c2csc(Nc3ccccc3OC)n2)s1 (configuration not stated) | 0.1 | 84.4* | -1.7 | -5.3 | -84.4
Cc1onc(-c2c(F)cccc2Cl)c1C(=O)NCc1ccccn1 | -12.2 | -10.8 | -0.8 | 87.7* | 10.8
O=C(COc1ccc([N+](=O)[O-])cc1)Nc1nnc(-c2cccnc2)s1 | 2.9 | . | 1.3 | -0.6 | .
CN(CC(=O)Nc1cccc(Cl)c1)S(=O)(=O)c1ccc2c(c1)n(C)c(=O)c(=O)n2C | 1.0 | 8.1 | -2.2 | 4.5 | -8.1
CCOC(=O)c1c(NC(=O)COC(=O)CNC(=O)c2ccco2)sc(C)c1C | 6.8 | 0.9 | -3.1 | -6.9 | -0.9
COc1ccc(C2=NOC(Cn3nc(C(=O)NCc4ccc(C)cc4)cc3-c3ccccc3)C2)cc1 (configuration not stated) | 8.2 | 24.1 | -0.8 | 1.9 | -24.2
CCN(CC)S(=O)(=O)c1ccc(N2CCCC2)c(NC(=O)C2CCCCC2)c1 | -10.0 | -9.9 | 0.1 | 40.5* | 9.9
O=S1(=O)[C@H]2C[C@@H]3C=C[C@@]2(CN1Cc1cccc(Cl)c1)O3 | 2.6 | -31.0 | -0.4 | -3.0 | 31.0
CCCn1nc2cc(C(=O)NC3CCCc4ccccc43)ccc2c1OCC (configuration not stated) | 7.4 | 64.8 | -0.8 | 3.7 | -64.8
O=C(N/N=C/C1CC=CCC1)c1ccccc1O (configuration not stated) | 13.1 | -17.7 | -1.2 | -2.2 | 17.7
Cc1ccccc1C(=O)c1cccn1CC(=O)NCCC1=CCCCC1 | 39.6 | -14.9 | -0.3 | 56.5* | 14.9
CC1(C)C(=S)N(Cc2ccccc2)c2ccccc21 | 8.5 | 10.1 | -0.3 | 44.0* | -10.1
COc1ccc(NC(=O)c2ccc3nc(-c4ccccc4)c(-c4ccccc4)nc3c2)c(OC)c1 | -0.7 | 75.7* | 0.4 | -1.3 | -75.7
O=C(c1ccccc1)C1N=NCC1c1ccc(Cl)cc1 (configuration not stated) | -4.5 | -1.0 | -0.8 | 174.1* | 1.0
O=C(Nc1ccc(CSc2ccccc2)cc1)c1ccco1 | 6.1 | -12.0 | -3.6 | 63.3* | 12.0
Cc1cccnc1NC(=O)CNC(=O)C12CC3CC(CC(C3)C1)C2 | -2.2 | -36.6 | 0.7 | -3.7 | 36.6
COc1ccccc1N1CCN(C2CCCN(C(=O)c3ccsc3)C2)CC1 (configuration not stated) | 7.3 | 3.5 | -0.9 | 0.1 | -3.5
CC(C)OC(=O)c1cc(C(=O)c2cc(Br)ccc2O)coc1=N | 2.8 | -3.8 | -2.4 | -4.8 | 3.8
